According to ChEMBL document CHEMBL1125273, “Synthesis and biological evaluation of quinocarcin derivatives: thioalkyl-substituted quinones and hydroquinones” (J Med Chem, 1991):
Values after ≈ are worked out from the molar mass of the structure shown.

Assays:
[1] = Ratio of the ILS tested compound/quinocarcin was determined in CD2F1 mice on days 1-5.; type: functional, Mus musculus
Method in brief: (§1)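 CD2F1 mice (5 per group) received 10^6 P388 cells ip. Drug was given ip on day 1 or on days 1–5. ILS was taken as (T/C − 1) × 100 from median survival times, and each compound's ILS was divided by the ILS of quinocarcin.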

[2] = tested on: HeLa; assay: In vitro concentration required to inhibit the growth of HeLa S3 cells by 50%; type: functional, cell-based; conditions: Homo sapiens
Method in brief: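 HeLa S3 cells (5 × 10⁴) seeded in Eagle's MEM with 10% FBS and 0.06 mg/mL kanamycin; graded drug concentrations, diluted in growth medium, added 24 h after seeding. Incubated 72 h at 37 °C, humidified 5% CO₂. Monolayers then washed, detached with 0.05% trypsin/0.02% EDTA and counted electronically; IC50 taken as concentration giving 50% growth inhibition.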

[3] = Ratio of the ILS tested compound/quinocarcin was determined for day one in CD2F1 mice.; type: functional, Mus musculus; method in brief: as §1
[4] = Antitumor activity in vivo in CD2F1 mice measured in terms of percent increase in lifespan calculated at a dose of 6.25 mg/kg intraperitoneally on days 1-5.; type: functional; conditions: Mus musculus, ip, route intraperitoneal
Method in brief: (§2)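 P388 lymphocytic leukemia cells (1×10^6) were implanted ip into CD2F1 mice (about 22 g), five mice per group. Drug was given ip from the day after implantation, either once (day 1) or daily on days 1–5. ILS = (T/C − 1) × 100, where T and C are the median survival times of treated and control mice.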

[5] = Antitumor activity in vivo in CD2F1 mice measured in terms of percent increase in lifespan calculated at a dose of 12.5 mg/kg intraperitoneally on day one.; type: functional; conditions: Mus musculus, ip, route intraperitoneal; method in brief: as §2
[6] = Antitumor activity in vivo in CD2F1 mice measured in terms of percent increase in lifespan calculated at a dose of 50 mg/kg intraperitoneally on day one.; type: functional; conditions: Mus musculus, ip, route intraperitoneal; method in brief: as §2
[7] = Antitumor activity in vivo in CD2F1 mice measured in terms of percent increase in lifespan calculated at a dose of 50 mg/kg intraperitoneally on days 1-5.; type: functional; conditions: Mus musculus, ip, route intraperitoneal; method in brief: as §2
[8] = Antitumor activity in vivo in CD2F1 mice measured in terms of percent increase in lifespan calculated at a dose of 6.25 mg/kg intraperitoneally on day one.; type: functional; conditions: Mus musculus, ip, route intraperitoneal; method in brief: as §2
[9] = Antitumor activity in vivo in CD2F1 mice measured in terms of percent increase in lifespan calculated at a dose of 3.13 mg/kg intraperitoneally on days 1-5.; type: functional; conditions: Mus musculus, ip, route intraperitoneal; method in brief: as §2
[10] = tested on: Homo sapiens; assay: Ratio of ILS tested compound/quinocarcin against human mammary carcinoma MX-1 cell line implanted subcutaneously in mice and the compound administered intravenously at a dose of 2.97 mg/kg on days 1-5.; type: functional; conditions: route intravenous
[11] = tested on: Homo sapiens; assay: Ratio of ILS tested compound/quinocarcin against human mammary carcinoma MX-1 cell line implanted subcutaneously in mice and the compound administered intravenously at a dose of 4.67 mg/kg on days 1-5.c means number of cured mice.; type: functional; conditions: route intravenous
[12] = tested on: CCRF S-180; assay: Ratio of ILS tested compound/quinocarcin against murine sarcoma S-180 tumor cell line implanted subcutaneously in mice and the compound administered intravenously at a dose of 3.13 mg/kg on days 1-5.; type: functional, Mus musculus; conditions: route intravenous
[13] = Antitumor activity in vivo in CD2F1 mice measured in terms of percent increase in lifespan calculated at a dose of 1.56 mg/kg intraperitoneally on days 1-5.; type: functional; conditions: Mus musculus, ip, route intraperitoneal; method in brief: as §2
[14] = tested on: CCRF S-180; assay: Ratio of ILS tested compound/quinocarcin against murine sarcoma S-180 tumor cell line implanted subcutaneously in mice and the compound administered intravenously at a dose of 6.25 mg/kg on days 1-5.; type: functional, Mus musculus; conditions: route intravenous
[15] = tested on: Homo sapiens; assay: Ratio of ILS tested compound/quinocarcin against human mammary carcinoma MX-1 cell line implanted subcutaneously in mice and the compound administered intravenously at a dose of 4.41 mg/kg on days 1-5.; type: functional; conditions: route intravenous
[16] = tested on: Homo sapiens; assay: Ratio of ILS tested compound/quinocarcin against human mammary carcinoma MX-1 cell line implanted subcutaneously in mice and the compound administered intravenously at a dose of 12.7 mg/kg on days 1-5.c means number of cured mice.; type: functional; conditions: route intravenous
[17] = Antitumor activity in vivo in CD2F1 mice measured in terms of percent increase in lifespan calculated at a dose of 12.5 mg/kg intraperitoneally on days 1-5.; type: functional; conditions: Mus musculus, ip, route intraperitoneal; method in brief: as §2

Structure (SMILES) | R [1] | IC50 [2] [µg/mL] | R [3] | ILS at 6.25 mg/kg [4] [%] | ILS at 12.5 mg/kg [5] [%] | ILS at 6.25 mg/kg [8] [%] | other results
CCCSC1=C(SCCC)C(=O)C2=C(C[C@H]3[C@H]4[C@H](C(=O)O)C[C@@H](C5OC[C@@H]2N53)N4C)C1=O (some centres undefined) | 0.98 | 0.03 (≈ 0.0627 µM) | 1.21 | 86 | 58 |  | 
COc1c2c(c(OC)c(SC(C)C)c1SC(C)C)[C@H](CO)N1C(C#N)[C@@H]3C[C@@H](C(=O)O)[C@H]([C@@H]1C2)N3C (some centres undefined) |  | 0.17 (≈ 0.317 µM) |  |  |  |  | ILS at 50 mg/kg [6]: 7%
CSc1c(O)c2c(c(O)c1SC)[C@@H]1COC3[C@@H]4C[C@@H](C(=O)O)[C@H]([C@H](C2)N31)N4C (some centres undefined) | 0.57 | 0.13 (≈ 0.306 µM) | 1.51 | 59 | 65 |  | 
CCOC(=O)CSC1=C(SCC(=O)OCC)C(=O)C2=C(C[C@H]3[C@H]4[C@H](C(=O)O)C[C@@H](C(C#N)N3[C@H]2CO)N4C)C1=O (some centres undefined) |  | 9.96 (≈ 16.8 µM) |  |  |  |  | ILS at 50 mg/kg [7]: 30%
CCSC1=C(SCC)C(=O)C2=C(C[C@H]3[C@H]4[C@H](C(=O)O)C[C@@H](C5OC[C@@H]2N53)N4C)C1=O (some centres undefined) | 0.93 | 0.08 (≈ 0.178 µM) | 1.33 |  |  | 64 | ILS at 3.13 mg/kg [9]: 82%
CC(C)SC1=C(SC(C)C)C(=O)C2=C(C[C@H]3[C@H]4[C@H](C(=O)O)C[C@@H](C5OC[C@@H]2N53)N4C)C1=O (some centres undefined) | 1.11 | 0.0019 (≈ 0.00397 µM) | 1.57 |  |  | 69 | T/C [10]: 0.046; T/C [11]: 0; ILS at 3.13 mg/kg [9]: 98%; T/C [12]: 0.73
CCSc1c(O)c2c(c(O)c1OC)[C@H](CO)N1C(C#N)[C@@H]3C[C@@H](C(=O)O)[C@H]([C@@H]1C2)N3C (some centres undefined) | 0.79 | 1.18 (≈ 2.62 µM) | 0.65 | 58 | 28 |  | 
COC1=C(SC(C)C)C(=O)C2=C(C[C@H]3[C@H]4[C@H](C(=O)O)C[C@@H](C5OC[C@@H]2N53)N4C)C1=O (some centres undefined) | 0.63 | 2.37 (≈ 5.45 µM) | 1.25 |  |  | 30 | ILS at 1.56 mg/kg [13]: 51%
CSc1c(O)c2c(c(O)c1SC)[C@H](CO)N1C(C#N)[C@@H]3C[C@@H](C(=O)O)[C@H]([C@@H]1C2)N3C (some centres undefined) | 0.86 | 0.09 (≈ 0.199 µM) | 1.09 |  |  | 47 | T/C [14]: 0.4; T/C [15]: 0.067; T/C [16]: 0; ILS at 3.13 mg/kg [9]: 92%
CCSC1=C(SCC)C(=O)C2=C(C[C@H]3[C@H]4[C@H](C(=O)O)C[C@@H](C(C#N)N3[C@H]2CO)N4C)C1=O (some centres undefined) | 0.42 | 0.11 (≈ 0.23 µM) | 1.16 | 51 | 50 |  | 
COC1=C(SC(C)C)C(=O)C2=C(C[C@H]3[C@H]4[C@H](C(=O)O)C[C@@H](C(C#N)N3[C@H]2CO)N4C)C1=O (some centres undefined) | 1 | 0.56 (≈ 1.21 µM) |  |  | 17 |  | ILS at 12.5 mg/kg [17]: 75%
COC1=C(SC(C)C)C(=O)C2=C(C1=O)[C@H](CO)N1C(C#N)[C@@H]3C[C@@H](C(=O)O)[C@H]([C@@H]1C2)N3C (some centres undefined) | 0.68 | 1.12 (≈ 2.43 µM) | 0.58 |  | 21 |  | ILS at 12.5 mg/kg [17]: 51%
